This is a sample that favours compounds with a hit; in the whole collection about 3.5% have one here.
MrgX1 PAM: positive allosteric modulators of MrgX1, primary screen, HEK293 cells, Fluo-4 calcium flux; Mas-related G-protein coupled receptor member X1 (Homo sapiens), Q96LB2; FDSS; active compounds read high; B-score at 10 µM; actives 0.63% (n = 310,000);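 active means plate-corrected calcium response at least 3 library SD above typical, normal starting fluorescence, not activating the receptor alone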;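 further: compound read alongside a low EC10 to EC30 dose of BAM8-22 agonist; peak minus trough fluorescence over baseline measured at the second addition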
Target sequence (Q96LB2 whole entry, looked up): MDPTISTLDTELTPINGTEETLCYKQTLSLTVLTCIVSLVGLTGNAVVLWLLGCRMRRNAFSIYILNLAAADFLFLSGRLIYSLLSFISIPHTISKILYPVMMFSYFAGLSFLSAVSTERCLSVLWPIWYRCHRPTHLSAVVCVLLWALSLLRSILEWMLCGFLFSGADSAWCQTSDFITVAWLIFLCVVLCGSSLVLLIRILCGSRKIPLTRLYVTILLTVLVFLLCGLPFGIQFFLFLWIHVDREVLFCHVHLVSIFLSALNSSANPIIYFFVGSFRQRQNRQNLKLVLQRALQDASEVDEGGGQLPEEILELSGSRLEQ
MrgX1 agonist: agonists of human MrgX1 receptor, primary screen, HEK293 cells, Fluo-4 calcium flux | AID 588627, 2011 | Fluo-4 calcium fluorescence, agonist mode; active compounds read high | actives 0.44% (n = 310,000) | B-score at 10 µM | Mas-related G-protein coupled receptor member X1 (Homo sapiens), Q96LB2;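 active means calcium response B-score plate-corrected fluorescence ratio at least 3 library SD, with starting fluorescence B-score inside 5 SD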
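System – MrgX1-expressing HEK293 cells · Incubation – cells plated overnight, dye loaded 0.5 h 37 °C, 0.5 h room temperature · Technique – kinetic Fluo-4 NW fluorescence of intracellular calcium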
RGS4 block: RGS4 inhibitors, primary screen, cell-based, HEK293 M3R inducible RGS4, calcium flux; Regulator of G-protein signaling 4 (Homo sapiens), P49798; Fluo-4 calcium flux; active compounds read high; triggered by carbachol at its EC20; B-score at 10 µM; actives 0.45% (n = 310,000);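 active means B-score, a plate-corrected calcium signal, over three deviations above library mean, with baseline fluorescence within five deviations of library mean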;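 further: RGS4 expression induced by doxycycline in cells with stable M3 receptor; B-score is computed from the integrated fluorescence ratio over baseline after carbachol; higher B-score means a larger calcium signal and so more RGS4 inhibition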
Target sequence (P49798 whole entry, looked up): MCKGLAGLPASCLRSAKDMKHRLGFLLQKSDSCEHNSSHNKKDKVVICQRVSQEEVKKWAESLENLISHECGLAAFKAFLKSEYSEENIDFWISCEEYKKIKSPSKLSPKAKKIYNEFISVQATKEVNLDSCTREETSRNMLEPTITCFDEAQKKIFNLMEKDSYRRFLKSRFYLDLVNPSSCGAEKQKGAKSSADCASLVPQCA
RGS4 pot: RGS4 potentiators or activators, primary screen, cell-based, HEK293 M3R inducible RGS4, calcium flux. carbachol calcium flux Fluo4; active compounds read low. B-score at 10 µM. actives 0.92% (n = 310,000);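 active means B-score of the integrated calcium signal more than 4 SD below the library mean, with starting fluorescence not abnormally high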;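 further: negative B-score means reduced calcium response which marks RGS4 activation or potentiation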
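test system = HEK293 cells with stable M3R and inducible RGS4 | schedule = recording 10 s baseline at 1 Hz, 100 s post-agonist | technique = Fluo4-AM (2 µM) calcium-flux fluorescence, kinetic read | measure = Agonist-evoked peak-minus-minimum fluorescence over baseline, integrated ratio, B score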
MrgX1 antag: antagonists of human MrgX1 receptor, primary screen, HEK293 cells, Fluo-4 calcium flux | B-score at 10 µM | actives 1.3% (n = 310,000) | BAM8-22 antagonism; active compounds read low | AID 588676, 2011 | Mas-related G-protein coupled receptor member X1 (Homo sapiens), Q96LB2;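 active means calcium-response B-score plate-corrected more than 3 library SD below zero, starting fluorescence within 5 deviations, no agonist response on first addition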;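 further: peak minus trough fluorescence over baseline after final BAM8-22 challenge near maximal dose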
Numbers stand for hits; 0 = inactive; - = no result shown.

SMILES | MrgX1 PAM | MrgX1 agonist | RGS4 block | RGS4 pot | MrgX1 antag
Cc1cc(C)n2c(SCC(=O)Nc3ccc(F)cc3F)nnc2n1 | 0 | 0 | 0 | 0 | 0
CC1(C)CC(=O)C(C2C3=C(CC(C)(C)CC3=O)Oc3ccc4ccccc4c32)C(=O)C1 (stereo unspecified) | 0 | 40 | 0 | 0 | 0
O=C1C=C(N2CCCCCC2)C(=O)N1c1ccc(Cl)cc1 | 0 | 0 | 0 | -7 | 0
N#C/C(=C/c1ccc(N2CCCCCC2)o1)c1ccc(F)cc1 | 17.6 | 0 | 0 | 0 | 0
CCN(CC)CCCN(Cc1cc2cc3c(cc2[nH]c1=O)OCO3)C(=S)NCCOC | 0 | 0 | 0 | 0 | 0
CC(/C=C1\SC(=S)N(NS(=O)(=O)c2ccccc2)C1=O)=C\c1ccccc1 | 0 | 0 | 0 | 0 | -8.8
CCOc1ccccc1NC(=O)N1CCC(NC(=O)C2CCCCC2)CC1 | - | - | 0 | 0 | -
CCOC(=O)c1cc2c(=O)n3ccccc3nc2n(Cc2ccco2)c1=NC(=O)c1cccc(OC)c1 | 0 | 0 | 0 | -7.4 | -5.8
C/C(=N/NC(=O)CNC(=O)/C=C/c1ccco1)c1ccc(Cl)cc1 | 0 | 0 | 0 | 0 | 0
CC1(OC(=O)C2CCCC2)C(=O)C=C2C=C(c3ccsc3)N(CCc3ccccn3)C=C2C1=O (stereo unspecified) | 0 | 0 | 0 | 0 | 0
CC(=O)Nc1ccc(S(=O)(=O)NCCC(=O)OCc2csc(CC(=O)Nc3ccccc3C)n2)cc1 | 0 | 0 | 0 | 0 | -4.5
CC1(c2ccccc2)CC(C)(C)n2c(O)c(C3=NC(=S)NC3=O)c3cccc1c32 (stereo unspecified) | 0 | 0 | 0 | 0 | 0
CN1/C(=C\C=C(/C#N)C(=O)Nc2ccc(Cl)cc2)C(C)(C)c2ccccc21 | 0 | 0 | 0 | 0 | 0
CCOc1ccc2nc3cc(NCc4ccc(OC)cc4)ccc3c(N)c2c1 | 0 | 0 | 0 | -7.56 | 0
Cc1ccc(Cl)cc1N1CCN(C(=O)c2cc3c(=O)n(C)c4ccccc4c3n2C)CC1 | 0 | 0 | 0 | -7.17 | 0
CC(=O)N1c2c(cc(Br)cc2S(=O)(=O)N2CCN(c3ccccc3F)CC2)CC1C (stereo unspecified) | 0 | 0 | 0 | 0 | -7.8
O=C(O)c1ccc(-c2nc3ccccc3s2)o1 | 0 | 0 | 0 | 0 | 0
CC(C)(C)c1ccc(-n2ncc3c2CCCC3NC(=O)CCN2CCCCC2=O)cc1 (stereo unspecified) | 0 | 0 | 0 | 0 | 0
Cc1ccc2[nH]c(C(=O)N3CCOCC3)cc2c1 | 0 | 0 | 0 | 0 | 0
COc1ccc(CNCCc2ccc(Cl)cc2)cc1OCc1ccccc1 | 0 | 0 | 0 | 0 | -5.85
CC(=O)C(=Nc1ccccc1Cl)NNc1ccc(Cl)cc1 | 0 | 0 | 0 | -10.6 | 0
COc1ccc(C(=O)NC(=S)NNC(=O)c2ccc(NC(=O)C(C)C)cc2)cc1 | 0 | 0 | 0 | 0 | -5.8
COc1cc(/C=N/OCC(=O)Nc2ccc(OC(F)F)cc2)ccc1OCc1ccccc1 | 0 | 0 | 0 | -7.03 | 0
O=C1NN(c2ccc(F)cc2)C(=O)/C1=C/c1cccs1 | 0 | 29.7 | 0 | 0 | 0
NC(N)=NC(=O)c1nc(Cl)c(N2CCCCCC2)nc1N | 0 | 57.4 | - | - | 0
SMILES | MrgX1 PAM | MrgX1 agonist | RGS4 block | RGS4 pot | MrgX1 antag
COCCCn1c(SCC(=O)OC2CCCCC2)nnc1-c1cccs1 | 0 | 0 | 0 | 0 | -5.8
O=C(/C=C/c1ccco1)Nc1ccc2c(c1)OCCO2 | 0 | 0 | 0 | 0 | 0
O=C(/C=C/c1ccccc1)Nc1ccc2c(c1)OCCO2 | 0 | 0 | 0 | 0 | -4.6
COc1cccc(/C=N/Nc2ncnc3scc(-c4ccccc4)c23)c1O | 0 | 0 | 0 | -10 | 0
CCCCCCCCOC(=O)C[N+](C)(C)C/C=C(/C)Cl | 0 | 0 | 0 | 0 | 0
COC(=O)/C(=C/Nc1ccccc1)[N+](=O)[O-] | 0 | 0 | 0 | 0 | 0
COc1ccc(C(=O)Nc2c(N)nc(SCC(=O)c3ccccc3)[nH]c2=O)cc1 | 0 | 0 | 0 | 0 | 0
CCOC(=O)c1c(-n2cnnn2)sc2c1CCCC2 | 0 | 0 | 0 | 0 | 0
COC(=O)c1ccc(N2CCc3ccccc32)c([N+](=O)[O-])c1 | 7.7 | 0 | 0 | 0 | 0
Cc1ccc2c(c1)N(CC(=O)NC1CCCC(C)C1C)C(=O)c1cccnc1O2 (stereo unspecified) | 0 | 0 | 0 | 0 | 0
CC(C)CC(=O)N1CCN(S(=O)(=O)c2ccc3ccccc3c2)CC1 | 0 | 0 | 0 | 0 | 0
O=S(=O)(c1ccc(F)cc1)n1ccc(-c2cccc(OCc3ccc(Cl)cc3Cl)c2)n1 | 0 | 0 | 0 | 0 | -8.1
Cc1ccc(-c2ccc(=O)n(Cc3c(F)cccc3Cl)n2)cc1 | 0 | 0 | 0 | 0 | 0
O=C(O)c1ccccc1/C=N/Nc1nc(N2CCCCC2)nc(N2CCCCC2)n1 | 0 | 0 | 0 | 0 | -6.6
O=[N+]([O-])c1ccc(NC(=S)NCCc2ccc(F)cc2)cc1 | 0 | 30.3 | 0 | 0 | 0
COc1ccccc1/C=C1\Cc2ccccc2C1=O | 0 | 0 | 0 | 0 | 0
CC1(C)CC(=O)c2sc(NS(=O)(=O)c3ccc(Cl)cc3)nc2C1 | 0 | 0 | 0 | 0 | 0
COc1ccc(NC(=O)CC2C(=O)N(c3ccc(Cl)cc3)C(=S)N2NC(=O)c2cccc(F)c2)cc1 (stereo unspecified) | 0 | 0 | 0 | 0 | 0
Cc1cccc(C)c1C(OCCN(C)C)C1CCCCC1 (stereo unspecified) | 0 | 0 | 0 | -7.41 | 0
CCOc1ccc(N(C)S(=O)(=O)c2cc(-c3cc(C)no3)ccc2C(C)C)cc1 | 0 | 0 | 0 | 0 | -4.8
COC(=O)CCC/C=C1/SCC(NC(=O)c2ccccc2)/C1=N/O (stereo unspecified) | 0 | 0 | 0 | 0 | 0
COC(=O)CNc1cc(S(=O)(=O)N2CCCCC2)ccc1Oc1ccc(C(=O)OC)cc1 | 0 | 0 | 0 | 0 | 0
CN1C2CCC1/C(=C/c1cccn1C)C(=O)/C2=C\c1cccn1C | 0 | 0 | 0 | 0 | 0
COc1cccc(CNc2nc(-c3cccnc3)nc3ccccc23)c1 | 0 | 0 | 0 | 0 | 0
N#C/C(=N\Nc1cccc(C(F)(F)F)c1)C(=O)c1csc(-c2cccnc2)n1 | 0 | 0 | 0 | 0 | -5.65
CC1=NN(c2ccccc2)C(=O)/C1=C/c1cccs1 | 0 | 0 | 0 | 0 | 0
OCCCCNCc1ccc(OCc2ccccc2Cl)cc1 | 0 | 0 | 0 | -7 | 0
CCOc1ccc(NC(C(=O)Nc2cccc(C(C)=O)c2)c2ccccc2)cc1 (stereo unspecified) | 0 | 0 | 0 | 0 | 0
O=C(C1CCC(CNc2c(N3CCCCC3)c(=O)c2=O)CC1)N1CCN(c2ccccn2)CC1 (stereo unspecified) | 0 | 0 | 0 | 0 | 0
O=C(NCCc1ccc(F)cc1)Nc1ccc([N+](=O)[O-])cc1 | 0 | 0 | 0 | 0 | 0
